Laboratory results from paper PMC4174992 (The Journal of Physical Chemistry. B, 2014).
Where two headings read alike, the source gives them in different places.

Assays:
[1] = cited from earlier work
[2] = Atomic force microscopy; assay type: physicochemical
Procedure, shortened: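 Samples were N-acetyl/C-amide peptides at 200 μM in water, with no buffer, to slow aggregation and limit charge screening. Peptide stocks were made in filtered deionized water, flash-frozen and kept at −80 °C. AFM height images were taken at 1 Hz with 512 × 512 points, fibrils masked and first-order flattened. Each fibril or granular-aggregate height and length is the mean of 20 measurements.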

[3] = Ion-mobility mass spectrometry; assay type: physicochemical; conditions: IM-MS, 200 μM in water
[4] = test system: embryonic rat hippocampal neurons; conditions: Busciglio and co-workers; cited from earlier work

NFLVHSS
aggregation strength (class 6 steric zipper) ([1]; PDB ID 3FTH): weakly aggregating

YVVFV
aggregation strength (class 6 steric zipper) ([1]; PDB 4OLR / 4ONK): weakly aggregating

Ac-Aβ(25–35)-NH2: amphipathic amyloid-β fragment containing the hydrophobic hexapeptide GAIIGL (Ac-GSNKGAIIGLM-NH2; UniProt P05067 696-706, looked up, fragment)
aggregates observed by AFM (1 week) ([2]; 1 week incubated, 200 μM in water, mixture at 1:1): abundant fibrillar aggregates | time to fibrillar aggregates ([2]; fresh peptide, in water): within an hour | largest oligomers observed ([3]; heteroligomers from 1:1 mixture): hexamers and nonamers | onset of cross-section deviation from isotropic oligomer model ([3]; indicates extended oligomers): starting at the trimer stage

Aβ(1–40): full length Aβ isoform
result compared with Aβ(25–35) effect on neurons [4]: similar

YVVFL
aggregation strength (class 6 steric zipper) ([1]; PDB 4OLR / 4ONK): weakly aggregating
